Reference: paper PMC3401020 (Bioorganic & medicinal chemistry, 2011)

What was measured:
[1] = molecular target: T1, COX-1 (Ovis aries, UniProt P05979); details: already reported; cited from earlier work
T1 sequence (P05979 25-600): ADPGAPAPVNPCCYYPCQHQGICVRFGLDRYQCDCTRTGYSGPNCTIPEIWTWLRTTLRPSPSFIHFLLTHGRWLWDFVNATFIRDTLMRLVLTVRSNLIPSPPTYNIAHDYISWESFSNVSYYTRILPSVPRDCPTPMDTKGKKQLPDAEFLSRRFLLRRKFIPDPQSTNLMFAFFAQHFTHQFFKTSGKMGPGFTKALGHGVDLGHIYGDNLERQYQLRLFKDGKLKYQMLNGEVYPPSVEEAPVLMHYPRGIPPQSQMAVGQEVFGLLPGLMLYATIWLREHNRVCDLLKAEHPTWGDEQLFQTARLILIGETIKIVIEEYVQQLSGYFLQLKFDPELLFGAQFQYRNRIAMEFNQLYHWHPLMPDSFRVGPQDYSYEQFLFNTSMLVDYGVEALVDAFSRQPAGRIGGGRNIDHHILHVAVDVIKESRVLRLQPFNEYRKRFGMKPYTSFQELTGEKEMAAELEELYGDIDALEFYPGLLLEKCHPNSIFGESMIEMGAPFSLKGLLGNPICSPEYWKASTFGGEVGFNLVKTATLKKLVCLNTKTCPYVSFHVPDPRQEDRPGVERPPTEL

[2] = molecular target: T1, COX-1; test: COX-1 inhibition, conversion of [14C]-arachidonic acid to [14C]-prostaglandins; type: biochemical, ovine; details: 25 μM concentration
Summary of the method: (§1)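 Carbaborane esters of indomethacin screened at 25 μM against ovine COX-1 and murine COX-2, measuring conversion of [14C]-arachidonic acid to [14C]-prostaglandins. Reactions were stopped, then substrate consumption was read by thin-layer chromatography.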

[3] = molecular target: T2, COX-2 (Mus musculus, UniProt Q05769); test: COX-2 inhibition, conversion of [14C]-arachidonic acid to [14C]-prostaglandins; type: biochemical, murine; details: 25 μM concentration
T2 sequence (Q05769 18-604): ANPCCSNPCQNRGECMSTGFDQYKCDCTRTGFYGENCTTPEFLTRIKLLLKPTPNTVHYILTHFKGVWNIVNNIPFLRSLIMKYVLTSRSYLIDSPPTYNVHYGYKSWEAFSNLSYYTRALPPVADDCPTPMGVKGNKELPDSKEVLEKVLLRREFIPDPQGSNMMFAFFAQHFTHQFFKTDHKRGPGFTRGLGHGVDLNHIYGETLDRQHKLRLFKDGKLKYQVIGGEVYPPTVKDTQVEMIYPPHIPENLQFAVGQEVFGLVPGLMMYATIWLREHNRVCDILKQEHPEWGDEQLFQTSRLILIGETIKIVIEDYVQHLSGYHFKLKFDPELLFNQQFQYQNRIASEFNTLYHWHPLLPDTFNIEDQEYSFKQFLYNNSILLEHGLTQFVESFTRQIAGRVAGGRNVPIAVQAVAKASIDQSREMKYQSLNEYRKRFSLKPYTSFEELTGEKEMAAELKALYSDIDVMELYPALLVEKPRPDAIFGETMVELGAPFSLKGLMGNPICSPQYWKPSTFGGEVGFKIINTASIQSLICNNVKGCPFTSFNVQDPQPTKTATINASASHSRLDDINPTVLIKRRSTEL
Summary of the method: as §1

[4] = NMR stability measurements in wet methanol; type: physicochemical; details: assay timescale

Row | Compound | IC50 COX-1 [1] | COX-1 inhibition in screen [2] | COX-2 inhibition in screen [3] | stability in wet methanol (NMR) [4]
1 | COc1ccc2c(c1)c(CC(=O)Oc1ccccc1)c(C)n2C(=O)c1ccc(Cl)cc1 [compound 10] | inactive | – | – | –
2 | 2-{1-[(4-Chlorophenyl)carbonyl]-5-methoxy-2-methyl-1H-indol-3-yl}acetic acid 1-(1,2-dicarba-closo-dodecaboranyl) ester [5o] | – | by far the best COX-inhibition | by far the best COX-inhibition | stable
